An excerpt weighted towards active compounds, which were near 4.3% of everything screened.
STAT1 activator = STAT1 signaling activation; hit rate 2.6% among 200,000; NIH 3T3 STAT1-luciferase reporter, IFN-gamma, luminescence; 100% = IFN-gamma alone, no compound; AID 932; activation (% of control), % at 5.5 µM;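 active = activation above the screen-wide mean activation plus 3 SD, cut at about 130% in these data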;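 note: raw ratio to IFN-gamma control signal so 100% means no change and 0% no light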
NF-kB expr up = NF-kB expression increase, human neuronal cells; NF-kB reporter expression; stronger effect = higher value; fold change at 12.5 µM; hit rate 1.6% among 190,000; AID 1239; in the data active = fold change above about 3.3
FLuc inh counter = counter-screen for luciferase assay inhibitors: firefly luciferase inhibition; P08659; hit rate 1.5% among 200,000; ATPLite firefly luciferase biochemical luminescence, 10 min; inhibition, % at 10 µM;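 active = inhibition above about 50% when tested at 10 µM, limit read from the data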
Target sequence (P08659 whole entry, looked up): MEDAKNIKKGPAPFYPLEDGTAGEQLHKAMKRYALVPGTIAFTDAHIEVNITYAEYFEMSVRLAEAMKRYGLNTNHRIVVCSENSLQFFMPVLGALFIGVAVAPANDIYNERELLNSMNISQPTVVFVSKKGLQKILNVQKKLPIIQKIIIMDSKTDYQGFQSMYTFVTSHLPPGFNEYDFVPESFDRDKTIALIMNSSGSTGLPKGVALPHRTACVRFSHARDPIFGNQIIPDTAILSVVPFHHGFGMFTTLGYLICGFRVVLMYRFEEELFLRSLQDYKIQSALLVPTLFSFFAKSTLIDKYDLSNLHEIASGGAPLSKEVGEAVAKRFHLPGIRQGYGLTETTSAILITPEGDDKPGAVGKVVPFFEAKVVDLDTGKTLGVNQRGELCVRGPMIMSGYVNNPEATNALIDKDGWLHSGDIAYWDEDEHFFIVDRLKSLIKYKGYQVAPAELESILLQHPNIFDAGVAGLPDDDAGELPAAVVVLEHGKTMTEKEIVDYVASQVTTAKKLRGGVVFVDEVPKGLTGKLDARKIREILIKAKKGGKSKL
APP 5'UTR act = APP 5'UTR luciferase reporter activation | SH-SY5Y APP 5'UTR luciferase reporter, luminescence; zero percent = DMSO vehicle wells | activation, % at 2 µM | hit rate 1% among 190,000 | AID 1276;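 active = activation above a set limit, based on mean plus 3 SD of controls, cut at about 140% in these data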
FLuc stim CS = firefly luciferase counter-screen for stimulation assays; P08659; ATPlite luciferase biochemical, luminescence, 10 min; 0 = ATP-free wells, 1 = DMSO control; 200,000 tested, under 10 active; AID 1027; activation factor at 10 µM;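 active = luciferase activation factor, scaled between plate controls, of at least 2 with compound at 10 µM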
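System: luciferase plus luciferin reagent, cell-free; medium: PBS as buffer for the ATP substrate; dosing: test compounds dosed from 2 mM stocks in 100% DMSO; timing: 10 min post-reagent at room temperature; measured by: luminescence measurement of luciferase light output; evaluation: luciferase activation, seen as luminescence increase over controls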
* marks the source's active call; other numbers are inactive results.

SMILES | STAT1 activator | NF-kB expr up | FLuc inh counter | APP 5'UTR act | FLuc stim CS
CN(C)c1ccc(C=Nc2ccccc2C(N)=O)cc1 | 135* | 3.7* | 89* | 166* | 0.1
COc1ccc(-c2[nH]n(-c3ccc([N+](=O)[O-])cc3)c(=O)c2C=NCCN2CCNCC2)cc1 | 95 | 1 | -4 | -14 | 1
CC(=O)c1ccc(S(=O)(=O)N(Cc2cc3cc4c(cc3[nH]c2=O)OCCO4)CC2CCCO2)cc1 (stereo unspecified) | 129* | 1.6 | -1 | 26 | 1
CC1(C)OC(=O)N(c2ccccc2)C12C=Cc1c(ccc3ccccc13)O2 (stereo unspecified) | 95 | 0.88 | -7 | 1 | 1.1
O=C(CSc1cccc[n+]1[O-])CSc1cccc[n+]1[O-] | 93 | 4.9* | 1 | -1 | 1
CC(C)(C)NC(=O)/C(=C\C=C\c1ccccc1)NC(=O)c1ccc([N+](=O)[O-])cc1 | 93 | 0.94 | -5 | -5 | 1.1
COc1ccc(NC(C#N)c2ccccc2OCc2ccccc2)cc1 (stereo unspecified) | 101 | 1.2 | 1 | 7 | 1
O=C(N/N=C/c1ccc(Br)s1)Nc1ccccc1 | 130* | 1.7 | 0 | 21 | 1
Clc1ccc(-n2nnc(-c3nccs3)n2)cc1Cl | 98 | 4.8* | 59* | 199* | 0.4
Cc1ccc(-n2cccn2)c(CN2CCC(CO)(CCc3ccccc3)CC2)c1 | 97 | 0.88 | -7 | 3 | 1.1
CCN(CC)c1ccc(/C=N/N2CCN(Cc3ccccc3)CC2)cc1 | 102 | 1.4 | 2 | -6 | 1
CCOC(=O)C1(Cc2ccccc2Cl)CCN(C(=O)c2cnccn2)CC1 | 149* | 2.7 | -2 | 42 | 1
O=C(Nc1cc2c(cc1Cl)OCCCO2)c1ccco1 | 146* | 2.4 | 15 | 50 | 0.9
CC(C)/C=N/NC(=O)c1ccc(Cl)cc1 | 108 | 1.3 | -4 | 7 | 1
CCN1CCN(c2ccc(NC(=O)c3ccc([N+](=O)[O-])o3)cc2Cl)CC1 | 148* | 2.3 | -2 | -94 | 1
CCc1ccc(NC(=O)c2ccc3nc(N)sc3c2)cc1 | 124 | 2.6 | 28 | 52 | 0.7
CC(=O)c1c(C)nc(-c2ccc(Cl)cc2)nc1N=CN(C)C | 118 | 2.5 | 0 | 99 | 1
CCN(CC)C(=O)Oc1cc(=O)n2c3c(cccc13)CCC2 | 106 | 1.1 | -5 | -3 | 1
C/C(N)=C(/C#N)C(=O)CSc1nnc(-c2ccc(OC(F)F)cc2)o1 | 148* | 4.8* | -2 | 113 | 1
C/C=C/C=C/C(=O)Nc1nccs1 | 112 | 1.7 | 3 | -6 | 1
COc1ccc(C(=O)Nc2ccccc2C(=O)O)cc1Cl | 127 | 2.4 | 76* | 41 | 0.2
Clc1ccc(-c2nc3n(n2)Cc2ccccc2-3)cc1 | 150* | 6.1* | 58* | 139* | 0.4
CC(C)NC(=O)CCn1nc(-c2ccc(Cl)cc2)c2ccccc2c1=O | 95 | 1.1 | -4 | 11 | 1
COCCCn1c(=S)[nH]c2c(sc3ccccc32)c1=O | 103 | 1.7 | 2 | -6 | 1
OCC1CCCN(C(=S)Nc2ccc(Oc3ccccc3)cc2)C1 (stereo unspecified) | 147* | 2.4 | 6 | 69 | 0.9
SMILES | STAT1 activator | NF-kB expr up | FLuc inh counter | APP 5'UTR act | FLuc stim CS
CC(=O)Oc1ccc(Oc2ccc(-c3noc(C)n3)cc2)cc1 | 112 | 5.7* | 0 | 25 | 1
Cc1c(Cl)cccc1NC(CC(=O)c1ccccc1)C(=O)O (stereo unspecified) | 93 | 1.4 | -1 | 28 | 1
COc1ccc2oc(=O)c(C(=O)Oc3ccc(NC(C)=O)cc3)cc2c1 | 104 | 1.4 | -7 | -12 | 1.1
O=C(C1CCN(S(=O)(=O)N2CCCCC2)CC1)N1CCCCC1 | 92 | 1.1 | -2 | -4 | 1
Cc1ccc(C(=O)Nc2nnc(SCC(=O)N3CCCc4ccccc43)s2)cc1 | 82 | 7.1* | 98* | 59 | 0
O=C(NCc1ccco1)c1cc(-c2ccc3c(c2)OCO3)on1 | 120 | 2.5 | 15 | 31 | 0.8
CC(C)=CC(=O)OCc1cc([N+](=O)[O-])cc2c1OCOC2 | 138* | 0.91 | -2 | 43 | 1
C1CCN=C(Nc2nc3c(s2)CCCC3)CC1 | 131* | 1.8 | 2 | 30 | 1
CCN(CC)P(=O)(Nc1ccc(C)cc1Br)c1ccc(N(C)C)cc1NC(=O)c1ccco1 (stereo unspecified) | 103 | 0.65 | -3 | 8 | 1
c1csc(CSc2nnc3sc4ccccc4n23)c1 | 132* | 2.7 | 8 | 43 | 0.9
Cc1ccc(-c2nnc(-c3ccccc3)o2)cc1 | 128 | 7.9* | 67* | 133 | 0.3
COc1ccc(NC(=O)Nc2ccon2)c(OC)c1 | 105 | 1 | 6 | -7 | 0.9

Source: PubChem
